# Many of the other results were omitted from the sample, so hits are more common in it than they were.
# CHOP inh = inhibitors of CHOP promoter induction, primary screen, cell-based, unfolded protein response, luciferase reporter | 220,000 compounds, 3.8% hits | inhibition, % at 10 µM | CHO-K1 CHOP-promoter luciferase, tunicamycin-induced, 15-18 h;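 active = compounds that reduced the stress-induced luciferase reporter signal by more than about 70% of percent inhibition, limit read from the data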;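 note: 0% = tunicamycin plus vehicle and 100% = wells without tunicamycin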
# CHOP UPR activ = activators of apoptotic CHOP UPR arm, primary screen, cell-based, CHO-CHOP luciferase reporter, luminescence, uHTS. UPR activation; percent of tunicamycin response over DMSO baseline. activation, % at 10 µM. 330,000 compounds, 0.34% hits. AID 449763, 2010;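 active = at 10 µM dose, activation of 40% or more, normalized to positive control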;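 note: 100% = tunicamycin at 10 µg/mL and 0% = DMSO alone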
#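 Assay system: CHO cells with stable CHOP pathway luciferase reporter; Buffer or medium: F12 plus 10% serum; Times: 16-18 h cell attachment, then 6 h compound exposure, 37 °C; Signal: luciferase luminescence; Read-out basis: percent activation relative to tunicamycin control; Control set: tunicamycin high control, DMSO low control.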
# XBP1 UPR activ = activators of adaptive XBP1 UPR arm, primary screen, cell-based, CHO-XBP1 luciferase reporter, luminescence, uHTS; IRE1-XBP1 UPR activation; percent of tunicamycin response, DMSO as zero; AID 463104, 2010; activation, % at 20 µM; 330,000 compounds, 0.33% hits;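 active = versus positive control, 20 µM dose yields 30% or more activation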;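 note: 100% = tunicamycin at 10 µg/mL and 0% = DMSO only wells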
#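 incubation = overnight seeding at 37 °C, 6 h compound treatment at 37 °C | assay system = CHO-XBP1 cells stably carrying IRE1-XBP1-driven luciferase reporter | input = 1000 cells per well | detection = luciferase luminescence | dosing = single point, 20 µM final compound, 1% DMSO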
# Dynein cargo inh = inhibitors of GR-EGFP nuclear translocation, primary screen, dynein cargo transport inhibitor project, imaging, high-content, 3617.4 mouse cells | test concentration mostly 20 µM; stimulated with dexamethasone, 1 µM; hits give low values | z-score, hits read low | 220,000 compounds, 0.47% hits | AID 1381, 2008;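 active = plate z-score of nuclear minus cytoplasmic receptor signal below a set negative limit, without overly bright fluorescence or cell loss, cut at about -3.5 in these data, passing the limit was not always enough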;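 note: z-score of nuclear minus cytoplasmic ring GR-EGFP intensity difference per well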
#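 Buffer or medium – tet-free medium with charcoal-stripped serum · Signal – automated 10x imaging of fixed Hoechst-stained cells · Also added – dexamethasone agonist, 1.0 µM final, for 30 min · Incubation – induction 48 h, compound 1 h, agonist 30 min · Read-out – GR-EGFP nuclear translocation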
# Beta2AR agonist = beta2AR agonists driving receptor internalization, primary screen, cell-based, FAP fluorogen, flow cytometry; 340,000 compounds, 0.43% hits; response, % (concentration not given with the values); Am2.2-beta2AR cells; Beta-2 adrenergic receptor (Homo sapiens), P07550;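 active = response above a set limit, near 3 SD of response in nonfluorescent compounds, cut at about 42% in these data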
# pCIP destab = p/CIP-EGFP fusion destabilizers, primary screen, fluorescence, F442A cells; Q05BA5; 16 h; decrease of EGFP signal, % at 10 µM; 290,000 compounds, 0.01% hits;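 active = EGFP signal decrease of at least 30% at 10 µM or well 3 SD below plate mean, unless failing retest; inactive = the rest, including hits failing retest or dose response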
# XBP1 UPR conf = IRE1-XBP1 UPR arm activators, confirmation, cell-based, CHO-XBP1 luciferase reporter, luminescence, single concentration | activation, % at 20 µM | AID 485299, 2010 | shares compounds with XBP1 UPR activ | 1,000 compounds, 63% hits;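 active = reporter signal at least 30% of the positive control's activation in two or more of four replicate wells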;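 note: plate controls were DMSO negative control for no effect and tunicamycin 10 µg/mL positive control for full effect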
# Beta2AR ag CP1 = beta2AR agonists via receptor internalization, confirmation, cell-based, FAP fluorogen, flow cytometry, single point, cherry pick 1. shares compounds with Beta2AR agonist. Am2.2-beta2AR cells, FAP surface receptor; hits give low values. percent response (surface receptor), % at 10 µM. 1,100 compounds, 25% hits. AID 540358, 2011;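 active = surface receptor percent response at or below 58%, roughly 3 SD from nonfluorescent compounds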
# FAP fluor counter = fluorescence artifact in beta-2AR agonist FAP counterscreen; calls only at 10 µM; 1,100 tested, under 10 active; AID 588765; shares compounds with Beta2AR agonist; Am2.2 cells, FAP fluorogen flow cytometry; hits give low values;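 active = percent response below a set limit in fluorescence channel 1 and below 50% in channel 8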
# * marks the source's active call; other numbers are inactive results; i = inactive; . = no result given.
SMILES,CHOP inh,CHOP UPR activ,XBP1 UPR activ,Dynein cargo inh,Beta2AR agonist,pCIP destab,Beta2AR ag CP1,FAP fluor counter,others
CCN1CCN(c2ccc(S(=O)(=O)N3CCCCC3)cc2NC(=O)c2cc3ccccc3o2)CC1,.,1,0,.,48*,.,115,i,
Cc1cc(=O)oc2cc(NC(=O)C(C)N3C(=O)C4CCCCC4C3=O)ccc12 (stereo unspecified),.,-1,-2,.,1,.,.,.,
COc1cc(NC(=O)Cn2cnc(C(=O)Nc3ccc(C)c(C)c3)n2)cc(OC)c1OC,.,3,3,.,4,.,.,.,
COc1ccc(-c2nc3scc(-c4ccc(OC)c(OC)c4)c3c(=O)o2)cc1,92*,12,41*,-0.65,51*,-11,88,i,XBP1 UPR conf=47*
O=C(CCNC(=O)C1CCN(S(=O)(=O)c2ccccc2)CC1)Nc1ccccc1,.,1,-4,.,48*,-13,107,i,
CCOC(=O)c1c(-c2ccccc2)oc2ccc(O)c(CN3CCCC3)c12,28,-1,5,0.32,95*,6,106,i,
O=C(CSc1ccccn1)c1ccc2c(c1)OCO2,12,5,3,-0.65,53*,-9,94,i,
CCc1nc(CNC(=O)C2CCC(=O)N(CCc3ccc(OC)cc3)C2)cs1 (stereo unspecified),.,0,-2,.,1,-8,.,.,
O=C(COC(=O)Cc1ccc(Cl)cc1)Nc1ccc2[nH]c(=O)[nH]c2c1,.,-2,-4,.,-1,.,.,.,
Cc1ccc(Nc2nc(-c3c(C)nc4ccccn34)cs2)cc1,85*,11,41*,0.32,43*,-18,88,i,XBP1 UPR conf=35*
C=CCN(Cc1ccc(Cl)s1)C(=O)c1cc(S(=O)(=O)N2CCOCC2)ccc1F,.,2,-4,.,-2,.,.,.,
Cc1ccc(-c2nc(COC(=O)C3=NN(c4ccccc4)C(=O)CC3)cs2)cc1,.,1,-1,.,0,.,.,.,
CC(=O)N/C(=N/c1nc(C)cc(C)n1)Nc1ccc(NC(C)=O)cc1,40,1,2,-0.21,-2,2,.,.,
Cc1ccc([N+](=O)[O-])cc1N=Nc1c(-c2ccc([N+](=O)[O-])cc2)[nH]n(C(N)=S)c1=O,78*,.,.,-1.1,20,-24,101,i,
COc1ccc(C(CNC(=O)c2oc3cc(Br)ccc3c2C)N2CCCCC2)cc1 (stereo unspecified),.,5,-5,.,-4,3,.,.,
Cc1ccc(NC(=O)C2CSC3(C)CCC(=O)N23)cc1S(=O)(=O)N1CCCCCC1 (stereo unspecified),.,0,-3,.,-1,.,.,.,
NC(N)=N/N=C/c1ccc(OS(=O)(=O)c2ccccc2)cc1,-3,0,-1,0.26,14,-3,.,.,
CC(C)c1ccc(S(=O)(=O)N2CCN(C(=O)[C@@H]3CCCN3C(=O)c3cccs3)CC2)cc1,.,1,0,.,7,.,.,.,
CCc1ccc(N2CC(C(=O)Nc3ccc4c(c3)OCCO4)CC2=O)cc1 (stereo unspecified),.,-3,-6,.,4,5,.,.,
COc1ccc(C=C2SC(=O)NC2=O)cc1OC,.,.,.,.,7,.,.,.,
Cn1nnnc1Sc1ncnc2scc(-c3ccc(Cl)cc3)c12,.,1,46*,.,85*,.,6.3*,i,XBP1 UPR conf=113*
O=C(COc1ccc(Cl)cc1Cl)N/N=C1\CCCc2ccccc21,46,1,2,0.7,-10,0,.,.,
Cc1cc(OCC(=O)Nc2cc(-c3nn4c(C)nnc4s3)ccc2C)ccc1Cl,95*,5,0,-0.064,79*,-39,112,i,
COc1cccc(CNCCc2c[nH]c3ccccc23)c1OCc1ccc(F)cc1,54,-1,-4,-0.4,34,-13,.,.,
CNC(=S)N/N=C1\C(=O)c2cccc3cccc1c23,-129,33,33*,0.84,0,-5,162,i,XBP1 UPR conf=22
SMILES,CHOP inh,CHOP UPR activ,XBP1 UPR activ,Dynein cargo inh,Beta2AR agonist,pCIP destab,Beta2AR ag CP1,FAP fluor counter,others
Cc1cccc(NC(=O)c2cc(-c3cccnc3)nc3c(C)cccc23)n1,.,0,-5,.,75*,-5,129,i,
COc1ccc(-n2nc3c(N4CCC(C(=O)NCc5ccco5)CC4)nnc(C)c3c2C)cc1,.,-2,-5,.,7,9,98,i,
CCOC(=O)c1nnc(-c2ccc(C)cc2)nc1Sc1ccc(Cl)cc1,64,22,47*,0.084,2,4,.,.,XBP1 UPR conf=19
CCOC(=O)CNc1nc(Cl)nc(Nc2ccc(Cl)cc2)n1,25,0,-1,0.64,-8,-5,.,.,
Cc1ccc(NC(=O)c2nc[nH]c2C(=O)NCCCCNC(=O)c2[nH]cnc2C(=O)Nc2ccc(C)cc2)cc1,.,14,25,.,15,.,.,.,
CN1CCCC(OC(=O)CCCC(=O)OC2CCCN(C)C2)C1 (stereo unspecified),13,1,4,-0.15,3,-4,.,.,
CC(C)Cc1nc2oc3c(Cl)ncnc3c2c2c1CCC2,-9,3,8,-2.6,110*,-6,20*,i,
O=[N+]([O-])c1ccc(-c2nc(Nc3cccc(O)c3)c3ccccc3n2)cc1,.,5,34*,.,25,7,.,.,XBP1 UPR conf=20
CCCCCCCCCCOC(=O)Cn1c(COc2ccccc2OC)[n+](C)c2ccccc21,.,11,77*,.,16,-11,107,i,XBP1 UPR conf=52*
Cc1nn(-c2ccc(NC(=O)c3ccncc3)cc2)c(C)c1Cl,.,4,-1,.,8,5,.,.,
COc1ccc(N=Cc2nc(-c3ccco3)oc2O)cc1,-5,3,1,-0.77,-11,-4,.,.,
CC(=O)c1ccc(NS(=O)(=O)c2ccccc2)cc1,38,0,-1,-0.094,0,1,.,.,
N=c1n(CC(=O)c2ccc([N+](=O)[O-])cc2)c2ccccc2n1Cc1ccccc1,75*,9,140*,-1.1,98*,-8,40*,i,XBP1 UPR conf=24
CCOC(=O)CS(=O)(=O)CC(=O)Nc1ccc([N+](=O)[O-])cc1OC,13,1,-2,1.3,86*,-9,90,i,
COc1ccccc1NC(=S)NC(=O)Cc1ccc(Cl)cc1,.,0,-2,.,-8,-7,.,.,
